Assays:
[1] = biological target: Muscarinic acetylcholine receptor; assay: In vitro ability to displace [3H]quinuclidinyl benzilate (QNB) from rat cerebral cortex muscarinic acetylcholine receptor; assay type: tissue-based
Outline: (§1)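 Washed Hooded Lister rat cerebral cortex membranes (50 mM Tris pH 7.7), diluted from stored stock, incubated with test compound and 0.27 nM [3H]QNB at 37 °C for 30 min. GF/B filtration, ice-cold buffer washes, scintillation counting. Nonspecific binding typically 25% of total. Seven concentrations; geometric mean of separate experiments; IC50 (nM).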

[2] = biological target: Muscarinic acetylcholine receptor; assay: In vitro ability to displace [3H]oxotremorine-M (OXO-M) from rat cerebral cortex muscarinic acetylcholine receptor; assay type: tissue-based
Outline: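 Hooded Lister rat cerebral cortex homogenised in ice-cold 50 mM Tris pH 7.7 (at 25 °C), washed by repeated 25000g spins, stored at -20 °C. Incubation buffer with 2 mM MgCl2; 37 °C, 30 min; filtered on GF/B filters presoaked in 0.05% polyethylenamine; scintillation counting. Seven concentrations; geometric mean of at least two separate experiments; IC50 (nM).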

[3] = biological target: Muscarinic acetylcholine receptor (Rattus norvegicus) (UniProt P08482+P08483+P08485+P08911+P10980); assay: Ratio of Compound (IC50(nM) of QNB/ IC50(nM) of OXO-M); assay type: protein assay
[4] = biological target: Muscarinic acetylcholine receptor; assay: In vitro ability to displace [3H]oxotremorine-M (OXO-M) from rat cerebral cortex muscarinic receptor.; assay type: tissue-based
[5] = biological target: Muscarinic acetylcholine receptor; assay: In vitro displacement of [3H]quinuclidinyl benzilate (QNB) from rat cerebral cortex muscarinic receptor.; assay type: tissue-based
[6] = biological target: Muscarinic acetylcholine receptor; assay: In vitro ability to displace [3H]quinuclidinyl benzilate (QNB) from rat cerebral cortex Muscarinic acetylcholine receptor; assay type: tissue-based
[7] = biological target: Muscarinic acetylcholine receptor; assay: In vitro ability to displace [3H]oxotremorine-M (OXO-M) from rat cerebral cortex Muscarinic acetylcholine receptor; assay type: tissue-based
[8] = biological target: Muscarinic acetylcholine receptor; assay: In vitro ability to displace [3H]quinuclidinyl benzilate (QNB) from rat cerebral cortexMuscarinic acetylcholine receptor; assay type: tissue-based, Cerebral cortex; outline: as §1

| Structure (SMILES) | IC50 [4] | IC50 [5] | further results |
| --- | --- | --- | --- |
| Ic1nnn([C@H]2CN3CC[C@H]2C3)n1 | – | – | IC50 [1]: 372 nM; IC50 [2]: 48 nM; Ratio [3]: 8 |
| Nc1nnn(C2CN3CCC2CC3)n1 (stereo unspecified) | 38 nM | 4400 nM | – |
| Cc1ncn(C23CCCN(CC2)C3)n1 (stereo unspecified) | 12 nM | 2100 nM | – |
| Nc1ncn([C@H]2CN3CC[C@H]2C3)n1 | 18 nM | 3600 nM | – |
| N#Cc1nnn(C2CN3CCC2CC3)n1 (stereo unspecified) | 1400 nM | 5200 nM | – |
| Clc1nnn([C@H]2CN3CC[C@H]2C3)n1 | – | – | IC50 [1]: 630 nM; IC50 [2]: 7.6 nM; Ratio [3]: 83 |
| Nc1nnn(C23CCCN(CC2)C3)n1 (stereo unspecified) | 5.9 nM | 2670 nM | – |
| Cn1ncc(C23CCCN(CC2)C3)n1 (stereo unspecified) | 14 nM | 3100 nM | – |
| Cn1nnc(C23CCCN(CC2)C3)n1 (stereo unspecified) | 100 nM | 5700 nM | – |
| Nc1ncn(C23CCCN(CC2)C3)n1 (stereo unspecified) | 13 nM | 3900 nM | – |
| c1ncn(C23CCCN(CC2)C3)n1 (stereo unspecified) | 12 nM | 3600 nM | – |
| c1ncn(C23CCN(CC2)C3)n1 | 79 nM | 39900 nM | – |
| Brc1ncn([C@H]2CN3CC[C@H]2C3)n1 | – | – | IC50 [6]: 3040 nM; IC50 [7]: 31 nM |
| Cc1ncn(C23CCN(CC2)C3)n1 | 86 nM | 14900 nM | – |
| c1nnn([C@H]2CN3CC[C@H]2C3)n1 | 30 nM | 14300 nM | – |
| Cn1ncc(C23CCN(CC2)C3)n1 | 35 nM | 14400 nM | – |
| Nc1nnn([C@H]2CN3CC[C@H]2C3)n1 | 2.6 nM | 4360 nM | – |
| Cn1ncc([C@H]2CN3CC[C@H]2C3)n1 | 5.4 nM | 2800 nM | – |
| Cc1nnn(C23CCCN(CC2)C3)n1 (stereo unspecified) | 14 nM | 1925 nM | – |

| Structure (SMILES) | IC50 [4] | IC50 [5] | further results |
| --- | --- | --- | --- |
| Cn1ncc([C@@H]2CN3CC[C@H]2C3)n1 | 16 nM | 13500 nM | – |
| O=C1CCCN1CC#CCN1CCCC1 | – | – | Ratio [3]: 190 |
| Cc1nnn([C@H]2CN3CC[C@H]2C3)n1 | 4.2 nM | 1900 nM | – |
| c1nnn(C23CCCN(CC2)C3)n1 (stereo unspecified) | 19 nM | 7200 nM | – |
| Brc1nnn(C2CN3CCC2CC3)n1 (stereo unspecified) | – | – | IC50 [1]: 488 nM; IC50 [2]: 20 nM; Ratio [3]: 25 |
| Brc1nnn([C@H]2CN3CC[C@H]2C3)n1 | – | – | IC50 [1]: 822 nM; IC50 [2]: 7.4 nM; Ratio [3]: 111 |
| Brc1nnn(C23CCCN(CC2)C3)n1 (stereo unspecified) | – | – | IC50 [6]: 279 nM; IC50 [7]: 5.5 nM |
| Cc1nnn(C2CN3CCC2CC3)n1 (stereo unspecified) | 31 nM | – | – |
| Cn1nnc([C@@H]2CN3CC[C@H]2C3)n1 | 325 nM | 30600 nM | – |
| OC(c1ccccc1)(c1ccccc1)c1nnn(C2CN3CCC2CC3)n1 (stereo unspecified) | 3.6 nM | 2.8 nM | – |
| Cn1nnc(C23CCN(CC2)C3)n1 | 250 nM | 46700 nM | – |
| Clc1nnn(C2CN3CCC2CC3)n1 (stereo unspecified) | – | – | IC50 [1]: 578 nM; IC50 [2]: 27 nM; Ratio [3]: 21 |
| Cc1ncn([C@H]2CN3CC[C@H]2C3)n1 | 17 nM | 4300 nM | – |
| Ic1nnn(C2CN3CCC2CC3)n1 (stereo unspecified) | – | – | IC50 [1]: 216 nM; IC50 [2]: 43 nM; Ratio [3]: 5 |
| Clc1ncn([C@H]2CN3CC[C@H]2C3)n1 | – | – | IC50 [8]: 1290 nM; IC50 [7]: 14 nM |
| Clc1nnn(C23CCCN(CC2)C3)n1 (stereo unspecified) | – | – | IC50 [1]: 332 nM; IC50 [2]: 3.5 nM; Ratio [3]: 95 |
| Cn1nnc([C@H]2CN3CC[C@H]2C3)n1 | 11 nM | 2900 nM | – |
| O=[N+]([O-])c1ncn([C@H]2CN3CC[C@H]2C3)n1 | 4100 nM | 35600 nM | – |
| c1ncn([C@H]2CN3CC[C@H]2C3)n1 | 79 nM | 38200 nM | – |
